We go through 26 compounds from PubChem BioAssay.

The structures appear in SMILES notation. This is one part of the list. A number with no mark means an inactive call. Calls of active or inactive are those of the source.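 Rule for the calls, unless noted: active = mean percent activation of the reporter above a cutoff set as the average over tested compounds plus their standard deviation; inactive = the rest.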

The target of assay [1] is Oxysterols receptor LXR-beta (Homo sapiens) (UniProt P55055). Kind of assay: nonspecific reporter activation via LXR – cell-based, luminescence, HEK293, H. contortus campaign, counter-screen for hcDAF-12 agonist project, confirmation (AID 743027). The settings on record: HEK293 Gal4-LXR tk-luc reporter, 24 h, at 6.8 µM, stronger effect = higher value, normalized: DMSO 0%, positive control 100%. The essentials: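 System: HEK293 cells transfected with Gal4-LXR vector plus GAL4-driven tk-luciferase reporter / Replicates: triplicate wells per compound / Detection: luciferase luminescence read with One-Glo reagent / Read-out basis: % activation / Timing: 24 h compound exposure at 37 °C, 5% CO2 / Benchmarks: DMSO low control, positive-control high control / Compound dosing: 6.8 µM single dose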
A general note: The purpose of a counterscreen is to sort out artefacts and off-target activity.

The test system of assay [2] is Nuclear hormone receptor DAF-12 (Haemonchus contortus). Put plainly: hcDAF-12 luciferase reporter activation, retest – cell-based, luminescence, HEK293, lit1-tk-luc, triplicate, confirmation (AID 743032;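 active = mean activation across triplicate tests above the threshold derived from the earlier primary screen, cut at about 5.5% in these data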;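 note: 0% = DMSO only wells and 100% = 3 µM Δ7-dafachronic acid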). As to conditions: HEK293 hcDAF-12 lit1-tk-luc reporter, at 6.8 µM, stronger effect = higher value, % of Δ7-dafachronic acid response. (In general: A reporter such as luciferase makes a cellular process visible.)

In assay [3] the test system is DAF-12 nuclear receptor (Heterodera glycines), GAL4-LBD fusion. Kind of assay: hgDAF-12 GAL4 fusion reporter activation, retest – cell-based, luminescence, HEK293, GAL4-LBD fusion, confirmation (AID 743050;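 active = mean activation over triplicate wells above the hit cutoff derived from the earlier primary screen, cut at about 11% in these data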;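 note: 0% = DMSO low control and 100% = 2 mM sodium butyrate high control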). As to conditions: HEK293 GAL4-hgDAF12 luciferase reporter, agonist mode; at 6.8 µM; stronger effect = higher value; percent of butyrate response.
In assay [4] the target is Oxysterols receptor LXR-beta (Homo sapiens) (UniProt P55055). Put plainly: nonspecific reporter activation via LXR – cell-based, luminescence, HEK293, H. glycines campaign, counter-screen for hgDAF-12 agonist project, confirmation (AID 743051;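 active = mean activation of the triplicate above a set limit carried over from the primary screen, none filed active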). As to conditions: HEK293 Gal4-LXR luciferase reporter, 24 h; at 6.8 µM; stronger effect = higher value. The procedure, abridged: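 Assay system: Gal4-LXR luciferase reporter HEK293 cells; times: 3 h cell plating, then 24 h compound exposure at 37 °C; signal: luciferase luminescence; benchmarks: DMSO low control, 0.68% final; replication: n 3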

The target of assay [5] is Galanin receptor type 2 (Homo sapiens) (UniProt O43603). Kind of assay: blockers of human galanin receptor 2 – cell-based, confirmation (AID 866; in the data active = inhibition above about 27%;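 note: cells stimulated with galanin at about its EC80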). The settings on record: GALR2-expressing cells, antagonist mode, at 4 µM, stronger effect = higher value.
Assay [6] is described as follows: nonspecific BLA reporter inhibition – CHO NFAT-bla cells, FRET readout, counter-screen for GALR2 antagonist project, confirmation (AID 867;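 active = inhibition above the mean inhibition across tested compounds plus 3 SD, cut at about 27% in these data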;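 note: 0% = 500 nM thapsigargin stimulated wells and 100% = unstimulated BSA only wells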). The settings on record: beta-lactamase FRET, thapsigargin-stimulated, at 4.2 µM, stronger effect = higher value.

One may read the inhibition as how much of the control response was suppressed.

Sequence of Oxysterols receptor LXR-beta (Homo sapiens) (P55055 whole entry, looked up, the tested form may be a part): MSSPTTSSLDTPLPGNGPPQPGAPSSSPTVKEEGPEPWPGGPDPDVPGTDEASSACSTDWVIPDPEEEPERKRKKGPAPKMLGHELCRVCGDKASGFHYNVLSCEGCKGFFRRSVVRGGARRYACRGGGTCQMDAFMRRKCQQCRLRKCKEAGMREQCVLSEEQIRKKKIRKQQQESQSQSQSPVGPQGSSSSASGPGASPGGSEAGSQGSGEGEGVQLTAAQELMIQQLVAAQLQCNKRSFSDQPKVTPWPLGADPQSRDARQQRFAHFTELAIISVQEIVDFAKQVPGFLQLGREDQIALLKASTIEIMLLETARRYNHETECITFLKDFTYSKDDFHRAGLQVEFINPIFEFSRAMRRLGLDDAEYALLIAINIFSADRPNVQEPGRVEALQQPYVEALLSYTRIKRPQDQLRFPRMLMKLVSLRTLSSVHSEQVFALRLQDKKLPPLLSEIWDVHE
Sequence of Galanin receptor type 2 (Homo sapiens) (O43603 whole entry, looked up): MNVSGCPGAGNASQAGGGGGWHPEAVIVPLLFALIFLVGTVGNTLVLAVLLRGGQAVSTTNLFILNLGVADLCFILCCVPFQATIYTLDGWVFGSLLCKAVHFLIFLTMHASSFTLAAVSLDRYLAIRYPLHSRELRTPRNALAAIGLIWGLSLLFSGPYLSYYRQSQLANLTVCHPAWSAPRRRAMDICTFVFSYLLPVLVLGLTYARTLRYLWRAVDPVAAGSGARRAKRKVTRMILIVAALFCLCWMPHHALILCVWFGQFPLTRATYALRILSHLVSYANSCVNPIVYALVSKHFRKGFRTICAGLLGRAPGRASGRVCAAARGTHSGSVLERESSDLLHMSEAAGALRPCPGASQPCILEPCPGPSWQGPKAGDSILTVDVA

In the case of `Cc1ccnc(Nc2nc3ccccc3s2)n1`, the activation in assay [1] is 1.72%; in assay [2] it was 18.5% (active); in assay [3], 15% (active); in assay [4] it was 1.12%.

`c1cnc(N2CCN(c3ccc4ccccc4n3)CC2)nc1`: the activation in assay [1] is 0.85%; in assay [2] it was 5.39%; in assay [3], 16.9% (active); in assay [4] it was 0.78%.

In the case of `Cc1cccc(NC(=O)c2ccc3ccccc3n2)n1`, the activation in assay [1] is 1.06%; in assay [2] it was 10.5% (active); in assay [3] it was 17% (active); in assay [4], 0.69%.

Regarding `Brc1ccccc1C1N=C(c2ccccc2)NO1` (stereo not given), the activation in assay [1] is 1.08%; in assay [2] it was 11.3% (active); in assay [3], 19.6% (active); in assay [4], 0.87%.

Turning to `O=C(Nc1ccccc1)Nc1nc2ccccc2s1`, the activation in assay [1] was 1.95%; in assay [2], 9.44% (active); in assay [3] it was 20.4% (active); in assay [4], 1.06%.

In the case of `Oc1ccccc1-c1cc(-c2ccc(Cl)cc2)n[nH]1`, the activation in assay [1] was 1.85%; in assay [2], 14.7% (active); in assay [3] it was 29.5% (active); in assay [4] it was 1.15%.

With `O=C(Nc1ccc(Cl)c(Cl)c1)c1ccccc1NC(=O)C1CC=CCC1C(=O)O` (stereo not given), the activation in assay [3] was 10.2%; in assay [4], 0.27%.

For `Brc1ccc2nc(N3CCCC3)sc2c1`, the activation in assay [1] was 0.77%; in assay [2], 5.13%; in assay [3], 12.5% (active); in assay [4], 0.64%.

In the case of `O=C(NC(=O)c1ccccc1)Nc1ccccc1O`, the activation in assay [1] is 1.94%; in assay [2], 13.2% (active); in assay [3] it was 19.6% (active); in assay [4] it was 1.13%.

Regarding `Cc1ccc(NC(=O)c2cc3ccccc3o2)cc1`, the activation was 1.5% in assay [1], 7.27% (active) in assay [2], 22% (active) in assay [3] and 0.74% in assay [4].

For the compound `Cn1c(=NC(=O)c2ccco2)sc2cccc(F)c21`, the activation is 1.46% in assay [1], 15% (active) in assay [2], 22.9% (active) in assay [3] and 0.76% in assay [4].

Consider `Cc1cccc(/C(N)=N/OC(=O)c2ccccc2Cl)c1`, for which the activation was 2.08% in assay [1], 15.3% (active) in assay [2], 21.4% (active) in assay [3] and 1.18% in assay [4].

`Cn1c(NC(=O)c2ccccc2)nc2ccccc21`: the activation was 1.51% in assay [1], 16.7% (active) in assay [2], 19.1% (active) in assay [3] and 0.86% in assay [4].

For `Cc1ccc(SCCSc2ncccn2)cc1`, the activation in assay [1] is 1.19%; in assay [2], 7.13% (active); in assay [3] it was 14.6% (active); in assay [4] it was 0.89%.

Consider `CC(=O)Nc1cccc(C(=O)OCC(=O)c2ccc3c(c2)OCO3)c1`, for which the activation in assay [1] is 1.92%; in assay [2], 8.03% (active); in assay [3] it was 16.6% (active); in assay [4], 1.1%.

With `Oc1cccc2ccc(/C=C/c3ccc(Br)s3)nc12`, the activation in assay [1] is 1.05%; in assay [2], 13.8% (active); in assay [3], 15.8% (active); in assay [4], 0.56%.

On to `c1ccc(Cc2c(-c3ccco3)nc3c4ccccc4ccn23)cc1`, for which the activation in assay [1] is 1.44%; in assay [2], 15.8% (active); in assay [3], 16.6% (active); in assay [4] it was 0.76%.

Regarding `Nc1ccc(C(=O)Nc2ccccc2N)cc1`, the activation is 1.14% in assay [1], 9.52% (active) in assay [2], 85.4% (active) in assay [3] and 0.48% in assay [4].

On to `Cc1ccnc(NC(=O)CCNS(=O)(=O)c2ccc(C)c(C)c2)c1`, for which the activation in assay [1] was 1.16%; in assay [2] it was 5.73% (active); in assay [3], 17.9% (active); in assay [4] it was 0.55%.

In the case of `CCOC(=O)c1cn[nH]c1NC(=S)Nc1ccccc1`, the activation in assay [1] is 1.51%; in assay [2], 4.78%; in assay [3] it was 15.6% (active); in assay [4], 1.01%.

`COc1ccc2nc(-c3ccccn3)ccc2c1`: the activation is 1.86% in assay [1], 11.8% (active) in assay [2], 16.7% (active) in assay [3] and 1.05% in assay [4].

Regarding `Cc1cc(OCc2cc(C(=O)NCc3cc(C(C)C)no3)no2)cc(C)c1Cl`, the activation was 0.91% in assay [1], 7.69% (active) in assay [2], 20.9% (active) in assay [3] and 0.62% in assay [4].

With `CN1CCN(c2ccc(NC(=O)c3ccc4c(c3)OCCO4)cc2Cl)CC1`, the activation is 1.56% in assay [1], 6.28% (active) in assay [2], 9.5% in assay [3] and 0.88% in assay [4].

For `Cn1c(-c2ccco2)nc2cc3ccccc3cc21`, the values for the inhibition in assay [5] and in assay [6] were 32.7% (active) and 15.4%, respectively. In addition, the activation in assay [1] is 2.33%; in assay [2] it was 17.3% (active).

Turning to `Clc1ccc(Nc2ccc3ccccc3n2)cc1`, the activation is 2.07% in assay [1], 15% (active) in assay [2], 28.6% (active) in assay [3] and 1.31% in assay [4].

Regarding `Cc1c(C(=O)Nc2ccccn2)oc2ccc(Br)cc12`, the activation in assay [1] is 1.8%; in assay [2], 15.4% (active).
